Source: PubChem BioAssay (The Scripps Research Institute Molecular Screening Center)
SIAE inh – human SIAE inhibitors, primary screen, biochemical, fluorescence polarization, FP-Rh probe, 1536-well HTS; SIAE FP-Rh probe binding; Sialate O-acetylesterase (Homo sapiens), Q9HAT2; actives 0.69% (n = 370,000); inhibition, % at 9.66 µM;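 active means inhibition above a cutoff: mean of compounds within the control limits plus 3 SD of those, cut at about 17% in these data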
Target sequence (Q9HAT2 whole entry, looked up): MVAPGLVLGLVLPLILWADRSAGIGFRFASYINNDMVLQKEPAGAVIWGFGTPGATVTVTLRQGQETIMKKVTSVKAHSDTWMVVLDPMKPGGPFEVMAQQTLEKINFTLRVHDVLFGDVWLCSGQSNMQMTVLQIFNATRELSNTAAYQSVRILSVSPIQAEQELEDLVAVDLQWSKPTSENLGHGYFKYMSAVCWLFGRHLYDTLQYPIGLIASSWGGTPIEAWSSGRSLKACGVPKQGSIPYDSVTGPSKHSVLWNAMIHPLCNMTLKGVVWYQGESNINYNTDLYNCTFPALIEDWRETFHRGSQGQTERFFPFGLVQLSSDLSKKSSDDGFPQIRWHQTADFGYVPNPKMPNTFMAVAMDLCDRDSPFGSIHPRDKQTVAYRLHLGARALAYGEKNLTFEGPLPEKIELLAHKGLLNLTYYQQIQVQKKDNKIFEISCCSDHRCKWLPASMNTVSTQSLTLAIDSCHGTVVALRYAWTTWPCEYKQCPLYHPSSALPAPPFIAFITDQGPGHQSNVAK
PRMT1 inh – PRMT1 methyltransferase inhibitors, primary screen, biochemical, fluorescence polarization. Protein arginine N-methyltransferase 1 (Homo sapiens), Q99873. actives 1.3% (n = 370,000). inhibition, % at 2.79 µM. recombinant PRMT1, activity-based probe fluorescence polarization;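 active means inhibition above about 21% made by adding two undisclosed values, limit read from the data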
HTRA1 inh – HTRA1 serine protease inhibitors, primary screen, biochemical, fluorescence polarization, HTS; recombinant HTRA1, FP-rhodamine activity-based probe; inhibition, % at 5.96 µM; actives 0.5% (n = 340,000); AID 504803, 2011; in the data active means inhibition above about 36%
PAD4 FP inh – human PAD4 inhibitors, primary screen, biochemical, fluorescence polarization, 1536-well format | AID 485272, 2010 | inhibition, % at 6.36 µM | actives 0.41% (n = 330,000) | recombinant PAD4, RCA probe fluorescence polarization | Protein-arginine deiminase type-4 (Homo sapiens), Q9UM07;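 active means percent inhibition above a cutoff equal to the mean of all tested compounds plus 3 SD, cut at about 15% in these data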
mABHD4 FP – ABHD4 inhibitors, primary screen, biochemical, fluorescence polarization, mouse | actives 0.54% (n = 370,000) | inhibition, % at 8.92 µM | (Lyso)-N-acylphosphatidylethanolamine lipase (Mus musculus), Q8VD66 | purified mABHD4, FP-Rh probe fluorescence polarization | AID 720543, 2013;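 active means inhibition exceeding the mean over every tested compound plus 3 SD, cut at about 30% in these data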
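Test system: mABHD4 protein; Read-out basis: % inhibition; Incubation: 45 min + 60 min at 25 °C; Repeats: single replicate; Technique: fluorescence polarization with parallel and perpendicular emission, 525/598 nm; Compound: 8.92 µM, single dose; Benchmarks: full inhibition S159A mutant plus DMSO, zero as sample-well median.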
TCR CD3 inh – inhibitors of human TCR-CD3 interaction, primary screen, biochemical, fluorescence, TAMRA-labeled TCR probe | AID 651800, 2012 | T-cell receptor (TCR) | actives 0.37% (n = 360,000) | inhibition, % at 9.4 µM;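 further: recombinant mutant TCR 2C K166C tagged with TAMRA read by polarization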
BSA TAMRA ctr – compounds interfering with TAMRA-BSA probe, counter-screen for TCR-CD3 interaction inhibitor project, biochemical, fluorescence, TAMRA-labeled BSA | AID 652035, 2013 | actives 10% (n = 1,200) | inhibition, % at 9.4 µM | shares compounds with TCR CD3 inh | TAMRA-labeled BSA probe fluorescence counterscreen; in the data active means inhibition above about 23%
TCR-CD3 inh conf – TCR-CD3 interaction inhibitors, retest, confirmation, biochemical, fluorescence, TAMRA-labeled TCR probe. shares compounds with TCR CD3 inh. inhibition, % at 9.4 µM. AID 652036, 2013. TAMRA-labeled TCR probe fluorescence binding assay. actives 48% (n = 1,200)
A number is an active result. Compounds with a hit are over-represented: about 2.9% of the library has one in this group of screens. Unless noted, no stated cut-off is given here; in the data, active means inhibition above about 19%; inactive means the rest.

What do the screens show for `COc1ccccc1/C=N/N1C(=O)c2cccc3cccc(c23)C1=O`?
SIAE inh: inactive; PRMT1 inh: inactive; HTRA1 inh: inactive; PAD4 FP inh: inactive; mABHD4 FP: inactive; TCR CD3 inh: 31.8; BSA TAMRA ctr: 32.6; TCR-CD3 inh conf: 19.1

What do the screens show for `O=C(O)CSC1CC(=O)N(c2ccc(Cl)cc2)C1=O` (stereo not given)?
SIAE inh: inactive; PRMT1 inh: inactive; HTRA1 inh: inactive; PAD4 FP inh: inactive; mABHD4 FP: inactive; TCR CD3 inh: inactive

Results for C=CCN(Cc1ccc2c(c1)OCO2)C(C#CCCCC)C(C)C (stereo not given) ?
SIAE inh: inactive; PRMT1 inh: inactive; mABHD4 FP: inactive

Results for CCOc1ccc(Br)cc1S(=O)(=O)Nc1ccc(C(=O)OCC(=O)Nc2ccc(C#N)cc2)cc1 ?
SIAE inh: inactive; PRMT1 inh: inactive; HTRA1 inh: inactive; PAD4 FP inh: inactive; mABHD4 FP: inactive; TCR CD3 inh: 33.3; BSA TAMRA ctr: 26.0; TCR-CD3 inh conf: 33.8

How did COc1ccccc1N(C)S(=O)(=O)c1ccc(C(=O)OCC(=O)c2c[nH]c3ccccc23)cc1 do in these assays?
SIAE inh: inactive; PRMT1 inh: inactive; HTRA1 inh: inactive; PAD4 FP inh: inactive; mABHD4 FP: inactive; TCR CD3 inh: 19.9; BSA TAMRA ctr: inactive; TCR-CD3 inh conf: inactive

How did COc1ccc(C(=O)c2[nH]c(N)c(C(=O)c3c[nH]c4ccccc34)c2-c2ccc(OC)cc2)cc1 do in these assays?
SIAE inh: inactive; PRMT1 inh: inactive; mABHD4 FP: inactive; TCR CD3 inh: inactive

How did O=C(CN1C(=O)c2ccccc2S1(=O)=O)NC1CCCC1 do in these assays?
SIAE inh: inactive; PRMT1 inh: inactive; HTRA1 inh: inactive; PAD4 FP inh: inactive; mABHD4 FP: inactive; TCR CD3 inh: 22; BSA TAMRA ctr: inactive; TCR-CD3 inh conf: inactive

How did CCCCc1c(-c2ccccc2OC)ncn1C1CCCCC1 do in these assays?
SIAE inh: inactive; PRMT1 inh: inactive; mABHD4 FP: inactive; TCR CD3 inh: 21; BSA TAMRA ctr: inactive; TCR-CD3 inh conf: inactive

Results for O=C(NC(=S)Nc1ccc(N2CCOCC2)cc1)c1ccco1 ?
SIAE inh: inactive; PRMT1 inh: inactive; HTRA1 inh: inactive; PAD4 FP inh: inactive; mABHD4 FP: inactive; TCR CD3 inh: inactive

Results for CN(C)c1ccc(C(=O)C(O)c2ccccc2Cl)cc1 (stereo not given) ?
SIAE inh: inactive; PRMT1 inh: inactive; HTRA1 inh: inactive; mABHD4 FP: inactive; TCR CD3 inh: inactive

How did CC1CCc2c(C(=O)OCC(=O)Nc3cccc(S(=O)(=O)N4CCCCCC4)c3)csc2C1 (stereo not given) do in these assays?
SIAE inh: inactive; PRMT1 inh: inactive; HTRA1 inh: inactive; PAD4 FP inh: inactive; mABHD4 FP: inactive; TCR CD3 inh: 32.1; BSA TAMRA ctr: inactive; TCR-CD3 inh conf: inactive

How did OC(c1ccc(F)cc1)c1nc(-c2ccncc2)cs1 (stereo not given) do in these assays?
SIAE inh: inactive; PRMT1 inh: inactive; mABHD4 FP: inactive; TCR CD3 inh: 46; BSA TAMRA ctr: inactive; TCR-CD3 inh conf: inactive

Results for CCOc1ccc2[nH]c3c(NCCN(C)C)ncnc3c2c1 ?
SIAE inh: inactive; PRMT1 inh: inactive; HTRA1 inh: inactive; PAD4 FP inh: inactive; mABHD4 FP: inactive; TCR CD3 inh: inactive

Results for COc1ccc(-c2nn(-c3ccccc3)cc2/C=N/NC(=O)c2cccc(S(=O)(=O)Nc3ccccc3Cl)c2)cc1 ?
SIAE inh: inactive; PRMT1 inh: inactive; HTRA1 inh: inactive; PAD4 FP inh: inactive; mABHD4 FP: inactive; TCR CD3 inh: 19.5; BSA TAMRA ctr: inactive; TCR-CD3 inh conf: 21.6

How did COc1ccc(C(=O)Cn2c(NCCO)nc3ccccc32)cc1OC do in these assays?
SIAE inh: inactive; PRMT1 inh: inactive; HTRA1 inh: inactive; PAD4 FP inh: inactive; mABHD4 FP: inactive; TCR CD3 inh: inactive

What do the screens show for `Cc1ccc(S(=O)(=O)Nc2cc(=O)[nH]c(SCC(=O)Nc3ccccc3Cl)n2)cc1`?
SIAE inh: inactive; PRMT1 inh: inactive; HTRA1 inh: inactive; mABHD4 FP: inactive; TCR CD3 inh: inactive

What do the screens show for `O=C(Nc1ccc(F)c(Cl)c1)C1Cc2c(-c3ccc4c(c3)OCO4)ccnc2O1` (stereo not given)?
SIAE inh: inactive; PRMT1 inh: inactive; mABHD4 FP: inactive; TCR CD3 inh: 29; BSA TAMRA ctr: inactive; TCR-CD3 inh conf: inactive

What do the screens show for `Cc1ccc(NC(=O)[C@@H]2CC(=O)O[C@@H]2c2ccccc2)c(C)c1`?
SIAE inh: inactive; PRMT1 inh: inactive; mABHD4 FP: inactive

What do the screens show for `CN1/C(=C\C=O)C(C)(C)c2ccccc21`?
SIAE inh: inactive; PRMT1 inh: inactive; HTRA1 inh: inactive; PAD4 FP inh: inactive; mABHD4 FP: inactive; TCR CD3 inh: inactive

How did Cc1cc(=O)[nH]c(N/N=C/c2c(C)nn(-c3ccccc3)c2C)n1 do in these assays?
SIAE inh: inactive; PRMT1 inh: inactive; HTRA1 inh: inactive; PAD4 FP inh: inactive; mABHD4 FP: inactive; TCR CD3 inh: inactive

What do the screens show for `CCN(CC)C(=O)CSc1ncnc2c(-c3cccs3)nsc12`?
SIAE inh: inactive; PRMT1 inh: inactive; HTRA1 inh: inactive; PAD4 FP inh: inactive; mABHD4 FP: inactive; TCR CD3 inh: 20; BSA TAMRA ctr: inactive; TCR-CD3 inh conf: inactive

What do the screens show for `CCOC(=O)[C@@]12CCC3=C1N(CCC3)C(=O)[C@H](CC(=O)NCC1CCCCC1)C2`?
SIAE inh: inactive; PRMT1 inh: inactive; mABHD4 FP: inactive

What do the screens show for `OC(c1ccccc1)(c1ccccc1)C1CCN(CCCOc2ccc(OC(F)(F)F)cc2)CC1`?
SIAE inh: inactive; PRMT1 inh: inactive; mABHD4 FP: inactive

What do the screens show for `O=C(CSc1nc2ccccc2s1)Nc1ccc2c(c1)oc1ccccc12`?
SIAE inh: inactive; PRMT1 inh: inactive; HTRA1 inh: inactive; PAD4 FP inh: inactive; mABHD4 FP: inactive; TCR CD3 inh: 24; BSA TAMRA ctr: inactive; TCR-CD3 inh conf: inactive
